Test results taken from ChEMBL document CHEMBL3244245, “Aporphines, 21. (1,2) Dopaminergic activity of aporphine and benzylisoquinoline derivatives. Synthesis of 8-hydroxyaporphines and 1-(hydroxybenzyl)-2-n-propyl-1,2,3,4-tetrahydroisoquinolines” (J Med Chem, 1977).
Activity calls are given as the source filed them. The rule behind the calls is not given here.

Tests used:
Rattus norvegicus [1] = assay: Behavioral responses in Sprague-Dawley rat with unilateral 6-OHDA lesion of nigrostriatal pathway assessed as bilateral response at 6.25 to 25 […] into caudate-putamen; assay type: functional, organism-based
Method in brief: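 Guide cannulae implanted chronically; rats used 10-14 days after surgery. Nialamide 100 mg/kg ip given 2 h before injection. Drug dissolved in nitrogen-bubbled distilled water and injected bilaterally into caudate-putamen through injection units 1.5 mm below guide tips. Photocell counts per 5-min period recorded every 10 min up to 7 h. Biting and sniffing scored on intensity scales. Six to twelve rats per dose.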

Rattus norvegicus [2] = species on record: Rattus norvegicus; assay: Behavioral responses in Sprague-Dawley rat pretreated with nialamide assessed as hyperactivity response at 6.25 to 25 µg direct injection into caudate-putamen
Rattus norvegicus [3] = assay: Circling behavior in Sprague-Dawley rat with unilateral 6-OHDA lesion of nigrostriatal pathway assessed as number of revolutions performed per min at 0.25 to 4 mg/kg, sc; assay type: functional, organism-based
Method in brief: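 Unilateral lesion made by infusing 4 µl 6-OHDA at 1 µl/min into the medial forebrain bundle in the lateral hypothalamus. Rats were tested 7-21 days later with drug given sc in distilled water containing 0.1% sodium metabisulfite. Contralateral circling was counted as revolutions per min. Values are the mean of at least five rats.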

Rattus norvegicus [4] = assay: Behavioral responses in Sprague-Dawley rat with unilateral 6-OHDA lesion of nigrostriatal pathway assessed as hyperactivity response at 3.125 to 25 […] into nucleus accumbens; assay type: functional, organism-based
Method in brief: (§1)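 Guide cannulae implanted chronically; rats used 10-14 days after surgery. Nialamide 100 mg/kg ip given 2 h before injection. Drug in nitrogen-bubbled distilled water injected bilaterally into nucleus accumbens through units 2.5 mm below guide tips. Hyperactivity counted as photocell interruptions per 5-min period, recorded every 10 min up to 7 h. Biting and sniffing scored on intensity scales. Six to twelve rats per dose.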

Rattus norvegicus [5] = species on record: Rattus norvegicus; assay: Stereotyped behavior in Sprague-Dawley rat pretreated with nialamide assessed as hyperactivity behavior at 3.125 to 25 µg, bilateral intrastriatal
Rattus norvegicus [6] = assay: Stereotyped behavior in Sprague-Dawley rat with unilateral 6-OHDA lesion of nigrostriatal pathway assessed as continuous biting at 0.5 to 4 mg/kg, sc; assay type: functional, organism-based
Rattus norvegicus [7] = assay: Stereotyped behavior in Sprague-Dawley rat with unilateral 6-OHDA lesion of nigrostriatal pathway assessed as sniffing and repetitive head and limb movements up to 4 mg/kg, sc; assay type: functional, organism-based; design: dose 4 mg/kg
Rattus norvegicus [8] = assay: Antagonism of dopamine-induced hyperactivity in Sprague-Dawley rat with unilateral 6-OHDA lesion of nigrostriatal pathway at 0.1 to 1 mg/kg, sc after 2.5 hrs treated bilateral injection of 50 ug of dopamine into the nucleus accumbens; assay type: functional, organism-based
Method in brief: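 Rats received nialamide 100 mg/kg ip, then 2 h later 50 µg dopamine bilaterally into the nucleus accumbens. At 2.5 h, at peak hyperactivity, test drug was given sc in water with 0.1% sodium metabisulfite. Locomotion was measured as photocell beam interruptions per 5 min. Five to eight rats were used per dose.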

Rattus norvegicus [9] = species on record: Rattus norvegicus; assay: Stereotyped behavior in Sprague-Dawley rat pretreated with nialamide assessed as biting behavior at 3.125 to 25 µg, bilateral intrastriatal
Rattus norvegicus [10] = species on record: Rattus norvegicus; assay: Stereotyped behavior in Sprague-Dawley rat pretreated with nialamide assessed as bilateral behavior at 3.125 to 25 µg, bilateral intrastriatal
Rattus norvegicus [11] = species on record: Rattus norvegicus; assay: Stereotyped behavior in Sprague-Dawley rat pretreated with nialamide assessed as sniffing behavior at 3.125 to 25 µg, bilateral intrastriatal
Rattus norvegicus [12] = assay: Stereotyped behavior in Sprague-Dawley rat with unilateral 6-OHDA lesion of nigrostriatal pathway assessed as biting behavior at 3.125 to 25 […] into nucleus accumbens; assay type: functional, organism-based; method in brief: as §1
Rattus norvegicus [13] = assay: Stereotyped behavior in Sprague-Dawley rat with unilateral 6-OHDA lesion of nigrostriatal pathway assessed as continuous biting at 0.1 mg/kg, sc; assay type: functional, organism-based; design: dose 0.1 mg/kg
Rattus norvegicus [14] = assay: Stereotyped behavior in Sprague-Dawley rat with unilateral 6-OHDA lesion of nigrostriatal pathway assessed as sniffing behavior at 25 […] into nucleus accumbens; assay type: functional, organism-based; method in brief: as §1
Rattus norvegicus [15] = species on record: Rattus norvegicus; assay: Stereotyped behavior in Sprague-Dawley rat pretreated with nialamide assessed as biting behavior at 25 µg, bilateral intrastriatal
Rattus norvegicus [16] = species on record: Rattus norvegicus; assay: Behavioral responses in Sprague-Dawley rat pretreated with nialamide assessed as hyperactivity response at 25 µg, bilateral intrastriatal
Rattus norvegicus [17] = assay: Stereotyped behavior in Sprague-Dawley rat with unilateral 6-OHDA lesion of nigrostriatal pathway assessed as sniffing and repetitive head and limb movements at 0.0063 to 0.05 mg/kg, sc; assay type: functional, organism-based
Rattus norvegicus [18] = assay: Antagonism of dopamine-induced hyperactivity in sc dosed Sprague-Dawley rat with unilateral 6-OHDA lesion of nigrostriatal pathway after 2.5 hrs treated bilateral injection of 50 ug of dopamine into the nucleus accumbens; assay type: functional, organism-based
Method in brief: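 Rats pretreated with nialamide 100 mg/kg ip; 2 h later, 50 µg dopamine bilaterally into nucleus accumbens. At 2.5 h, at peak hyperactivity, test drug given sc in distilled water with 0.1% sodium metabisulfite. Activity read as photocell beam interruptions per 5-min period. Five to eight rats per dose.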

Rattus norvegicus [19] = assay: Circling behavior in sc dosed Sprague-Dawley rat with unilateral 6-OHDA lesion of nigrostriatal pathway assessed as number of revolutions performed per min; assay type: functional, organism-based
Method in brief: (§2)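 Unilateral lesion made with 6-OHDA, 4 µl of 2 µg/µl at 1 µl/min, into medial forebrain bundle area of lateral hypothalamus. Rats tested 7-21 days later. Drug given sc in distilled water with 0.1% sodium metabisulfite. Contralateral circling counted as revolutions per minute. Mean of at least five rats.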

Rattus norvegicus [20] = species on record: Rattus norvegicus; assay: Stereotyped behavior in Sprague-Dawley rat pretreated with nialamide assessed as sniffing behavior at 25 µg, bilateral intrastriatal
Rattus norvegicus [21] = assay: Stereotyped behavior in Sprague-Dawley rat with unilateral 6-OHDA lesion of nigrostriatal pathway assessed as maximal biting behavior at 25 […] into nucleus accumbens; assay type: functional, organism-based; method in brief: as §1
Rattus norvegicus [22] = assay: Stereotyped behavior in Sprague-Dawley rat with unilateral 6-OHDA lesion of nigrostriatal pathway assessed as continuous biting up to 4 mg/kg, sc; assay type: functional, organism-based; design: dose 4 mg/kg
Rattus norvegicus [23] = assay: Circling behavior in Sprague-Dawley rat with unilateral 6-OHDA lesion of nigrostriatal pathway assessed as number of revolutions performed per min at 0.5 to 2 mg/kg, sc; assay type: functional, organism-based; method in brief: as §2
Rattus norvegicus [24] = assay: Behavioral responses in Sprague-Dawley rat with unilateral 6-OHDA lesion of nigrostriatal pathway assessed as hyperactivity response at 6.25 to 50 […] direct injection into nucleus accumbens; assay type: functional, organism-based
Method in brief: (§3)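 Nialamide 100 mg/kg ip was given 2 h beforehand. Drug was dissolved in nitrogen-bubbled water and injected bilaterally through chronic guide cannulae 10-14 days after surgery. Injection units extended 1.5 mm (caudate-putamen) or 2.5 mm (nucleus accumbens) below the guides. Biting and sniffing were scored in photocell boxes, and hyperactivity was counted as beam interruptions per 5 min, recorded every 10 min for up to 7 h. Six to twelve rats were used per dose.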

Rattus norvegicus [25] = assay: Stereotyped behavior in Sprague-Dawley rat with unilateral 6-OHDA lesion of nigrostriatal pathway assessed as biting behavior at 25 to 50 […] into caudate-putamen; assay type: functional, organism-based; method in brief: as §3
Rattus norvegicus [26] = assay: Stereotyped behavior in Sprague-Dawley rat with unilateral 6-OHDA lesion of nigrostriatal pathway assessed as biting behavior at 6.25 to 50 […] into nucleus accumbens; assay type: functional, organism-based; method in brief: as §3
Rattus norvegicus [27] = assay: Stereotyped behavior in Sprague-Dawley rat with unilateral 6-OHDA lesion of nigrostriatal pathway assessed as maximal sniffing and repetitive head and limb movements at 0.5 mg/kg, sc; assay type: functional, organism-based; design: dose 0.5 mg/kg
Rattus norvegicus [28] = species on record: Rattus norvegicus; assay: Stereotyped behavior in Sprague-Dawley rat pretreated with nialamide assessed as sniffing behavior at 50 µg, bilateral intrastriatal
Rattus norvegicus [29] = assay: Stereotyped behavior in Sprague-Dawley rat with unilateral 6-OHDA lesion of nigrostriatal pathway assessed as continuous biting at 2 mg/kg, sc; assay type: functional, organism-based; design: dose 2 mg/kg
Rattus norvegicus [30] = assay: Stereotyped behavior in sc dosed Sprague-Dawley rat with unilateral 6-OHDA lesion of nigrostriatal pathway assessed as sniffing and repetitive head and limb movements; assay type: functional, organism-based
Rattus norvegicus [31] = assay: Stereotyped behavior in Sprague-Dawley rat with unilateral 6-OHDA lesion of nigrostriatal pathway assessed as sniffing behavior at 6.25 to 50 […] into nucleus accumbens; assay type: functional, organism-based; method in brief: as §3
Rattus norvegicus [32] = species on record: Rattus norvegicus; assay: Stereotyped behavior in Sprague-Dawley rat with unilateral 6-OHDA lesion of nigrostriatal pathway assessed as continuous biting; assay type: functional, organism-based

Compound	Activity (Rattus norvegicus [1])	Activity (Rattus norvegicus [2])	Activity (Rattus norvegicus [3])	Activity (Rattus norvegicus [4])	Activity (Rattus norvegicus [5])	Activity (Rattus norvegicus [7])	inhibition (Rattus norvegicus [8])	Activity (Rattus norvegicus [9])	Activity (Rattus norvegicus [10])	Activity (Rattus norvegicus [11])	other results
CN1CCc2cccc3c2C1Cc1c(O)cccc1-3 (racemic)	inactive	inactive	–	–	–	–	–	–	–	–	–
CCCN1CCc2ccccc2C1Cc1ccc(O)cc1 (racemic)	inactive	inactive	inactive	inactive	inactive	inactive	inactive	inactive	inactive	inactive	Activity (Rattus norvegicus [6]): inactive
CCCN1CCc2cccc3c2[C@H]1Cc1ccc(O)c(O)c1-3	inactive	inactive	–	inactive	–	–	–	–	–	–	Activity (Rattus norvegicus [12]): Active; Activity (Rattus norvegicus [13]): Active; Activity (Rattus norvegicus [14]): Active; Activity (Rattus norvegicus [15]): Active; Activity (Rattus norvegicus [16]): inactive; Activity (Rattus norvegicus [17]): Active; inhibition (Rattus norvegicus [18]): Dose-dependent effect; Activity (Rattus norvegicus [19]): Dose-dependent effect; Activity (Rattus norvegicus [20]): Active; Activity (Rattus norvegicus [21]): Active
CCCN1CCc2ccccc2C1Cc1ccc(O)c(O)c1 (racemic)	inactive	inactive	inactive	inactive	inactive	inactive	inactive	inactive	inactive	inactive	Activity (Rattus norvegicus [6]): inactive
CCCN1CCc2cccc3c2C1Cc1ccc(O)cc1-3 (stereo unspecified)	inactive	inactive	–	inactive	inactive	inactive	inactive	inactive	inactive	inactive	Activity (Rattus norvegicus [22]): Active; Activity (Rattus norvegicus [23]): Dose-dependent effect
CCCN1CCc2cccc3c2C1Cc1c(O)cccc1-3 (racemic)	inactive	inactive	inactive	inactive	inactive	inactive	inactive	inactive	inactive	inactive	Activity (Rattus norvegicus [22]): Active
NCCc1ccc(O)c(O)c1	Active	Active	–	–	–	–	–	–	–	–	Activity (Rattus norvegicus [24]): inactive
CN1CCc2cccc3c2[C@H]1Cc1ccc(O)c(O)c1-3	inactive	inactive	–	–	–	–	inactive	–	–	–	Activity (Rattus norvegicus [25]): Active; Activity (Rattus norvegicus [24]): Active; Activity (Rattus norvegicus [26]): Active; Activity (Rattus norvegicus [27]): Active; inhibition (Rattus norvegicus [18]): Dose-dependent effect; Activity (Rattus norvegicus [28]): inactive; Activity (Rattus norvegicus [19]): Dose-dependent effect; Activity (Rattus norvegicus [29]): Active; Activity (Rattus norvegicus [30]): Dose-dependent effect; Activity (Rattus norvegicus [31]): Active; Activity (Rattus norvegicus [32]): Dose-dependent effect
